inhibition, IC50 and Activity data for one molecule are collected here from ChEMBL document CHEMBL1156470, “Inhibition of the activation of multiple serine proteases with a cathepsin C inhibitor requires sustained exposure to prevent pro-enzyme processing” (J Biol Chem, 2007).

pIC50: −log10 of the molar value. Active and inactive are the calls of the source. The rule behind the calls is not given here.

Test [1] concerns the target T1, Neutrophil elastase (Mus musculus) (UniProt Q3UP87).
T1 sequence (whole entry): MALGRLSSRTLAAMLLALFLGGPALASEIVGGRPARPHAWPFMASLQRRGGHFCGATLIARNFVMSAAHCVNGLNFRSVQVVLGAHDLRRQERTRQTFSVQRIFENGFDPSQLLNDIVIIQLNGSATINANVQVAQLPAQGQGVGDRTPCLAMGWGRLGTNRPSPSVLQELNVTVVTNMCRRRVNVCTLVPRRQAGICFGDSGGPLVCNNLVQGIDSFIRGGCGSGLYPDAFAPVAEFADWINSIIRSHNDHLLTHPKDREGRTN
The conditions noted are these: EcoM-G, 1 uM.

Test [2] concerns the target T2, Cathepsin G (Mus musculus, UniProt P28293).
T2 sequence (P28293 whole entry): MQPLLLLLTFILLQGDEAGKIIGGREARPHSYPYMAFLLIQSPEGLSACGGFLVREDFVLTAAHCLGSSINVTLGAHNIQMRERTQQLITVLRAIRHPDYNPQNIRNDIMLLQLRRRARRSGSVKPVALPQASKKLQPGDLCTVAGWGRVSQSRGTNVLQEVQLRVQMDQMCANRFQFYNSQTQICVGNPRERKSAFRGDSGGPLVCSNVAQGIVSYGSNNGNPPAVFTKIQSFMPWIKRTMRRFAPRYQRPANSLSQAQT
In words: Inhibition of cathepsin G activation in beta-estradiol differentiated mouse EcoM-G cells after 24 hrs. The format is cell-based. A digest of the protocol:
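EcoM-G cells (cultures <3 months old) washed and seeded at 0.5×10^6 cells/ml without β-estradiol. After 24 h, compound added in Me₂SO (final 0.5%), then cells differentiated a further 24 h, harvested and lysed. NE assayed with 400 μM MeOSuc-AAPV-AMC, CG with 1 mM Suc-AAPF-pNA (405 nm, 5 min), Pr-3 with 10 μM internally quenched substrate (ex 328/em 393 nm), all from the same lysates. IC50 from four-parameter Hill fit.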

Test [3] has as its target T3, Dipeptidyl peptidase 1 (Homo sapiens, UniProt P53634). In words: Inhibition of human recombinant cathepsin C after 10 mins. Summed up: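 Recombinant human cathepsin C at 1 nM in 25 mM MES pH 6.0, 50 mM NaCl, 5 mM DTT, with 50 μM Gly-Arg-AMC (twice Km). Enzyme preincubated with inhibitor 10 min, then substrate added, at room temperature. Fluorogenic AMC release.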

In a further test the test system is U-937 (Homo sapiens). Kind of test: Effect on neutrophil elastase protein expression in human U937 cells at 30 uM after 7 days by Western blot.
Test [4] addresses T4, Cathepsin G (Homo sapiens, UniProt P08311).
T4 sequence (P08311 whole entry): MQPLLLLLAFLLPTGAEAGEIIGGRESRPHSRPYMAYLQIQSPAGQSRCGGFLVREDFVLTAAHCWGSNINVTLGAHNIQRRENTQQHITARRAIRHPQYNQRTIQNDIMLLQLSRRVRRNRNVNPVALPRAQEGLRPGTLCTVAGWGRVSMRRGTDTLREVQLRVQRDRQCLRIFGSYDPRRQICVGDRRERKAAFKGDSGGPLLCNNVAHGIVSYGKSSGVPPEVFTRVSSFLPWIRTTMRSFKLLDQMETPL
In words: Blockade of cathepsin G processing in human U937 cells by densitometry. The format is cell-based, U-937. Summed up:
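U937 cells washed, plated at 2×10^6 cells/ml in methionine/glutamine-free RPMI, inhibitor or 0.5% Me₂SO added during 30 min starvation, pulsed with [³⁵S]methionine (10 μCi/ml) 30 min, re-seeded in complete medium with inhibitor and chased 3 h. Lysates bound to aprotinin-agarose 1 h at room temperature, SDS-PAGE and fluorography. CG band quantitated by densitometry as % inhibition vs vehicle.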

For test [5], the target named is T3, Dipeptidyl peptidase 1. In words: Inhibition of intracellular cathepsin C active site in human U937 cells assessed as reduction of Ala-4[125I]Phe-DMK labeled 23 kDa protein at 10 uM by autoradiography based pulse chase assay. In kind it is cell-based. The conditions noted are these: U-937. Summed up: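 U937 cells (200,000) preincubated 30 min with 10 μM competitor or 0.5% Me₂SO, then labelled 15 min with 0.5 nM Ala-4-[¹²⁵I]Phe-DMK. Quenched with 1 μM unlabelled probe, washed, and lysed in 20 mM MES pH 6.0, 50 mM NaCl, 0.5% NP-40. Run on reducing 10–20% SDS-PAGE; film exposed 6–24 h.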

Another test deals with T5, Pro-cathepsin H (Homo sapiens, UniProt P09668).
T5 sequence (P09668 whole entry): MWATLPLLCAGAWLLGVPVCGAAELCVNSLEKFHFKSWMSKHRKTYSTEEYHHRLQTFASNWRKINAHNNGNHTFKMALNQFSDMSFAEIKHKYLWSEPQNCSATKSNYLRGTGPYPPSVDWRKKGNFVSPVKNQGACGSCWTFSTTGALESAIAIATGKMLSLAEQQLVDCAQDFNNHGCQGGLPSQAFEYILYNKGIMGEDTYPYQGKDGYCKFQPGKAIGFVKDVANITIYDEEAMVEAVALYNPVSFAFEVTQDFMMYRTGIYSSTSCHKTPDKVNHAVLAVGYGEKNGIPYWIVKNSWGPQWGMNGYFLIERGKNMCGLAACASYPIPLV
Kind of test: Inhibition of human recombinant cathepsin H after 10 mins.

T3 sequence (P53634 25-134 limits assumed): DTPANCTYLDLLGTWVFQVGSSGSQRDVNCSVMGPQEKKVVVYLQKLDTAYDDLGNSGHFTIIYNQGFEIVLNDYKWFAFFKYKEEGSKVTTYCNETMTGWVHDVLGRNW
T3 sequence (P53634 231-394 limits assumed): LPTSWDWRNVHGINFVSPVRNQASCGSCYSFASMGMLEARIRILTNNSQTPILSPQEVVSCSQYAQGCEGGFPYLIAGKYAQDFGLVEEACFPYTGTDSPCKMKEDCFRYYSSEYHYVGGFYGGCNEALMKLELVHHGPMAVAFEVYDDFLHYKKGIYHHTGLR
T3 sequence (P53634 395-463 limits assumed): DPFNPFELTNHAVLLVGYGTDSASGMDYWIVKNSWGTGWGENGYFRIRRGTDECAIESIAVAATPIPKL

In the case of `N#C[C@@]1(NC(=O)[C@@H](N)Cc2cccs2)C[C@@H]1c1ccccc1.O=C(O)C(F)(F)F`, the inhibition (as a rule, the share of the control response that was lost under treatment) in test [1] amounted to 80%. The pIC50 – broadly, the negative decadic logarithm of the IC50, by convention in mol/L – against Cathepsin G [2] is 6.32; at Dipeptidyl peptidase 1 [3] it was 7.85; at Cathepsin G [4] it was 6.82; on Pro-cathepsin H it was less than 4.30. Besides, the result in the test with U-937 (Homo sapiens) was inactive. Moreover, on Dipeptidyl peptidase 1 [5], the result was Active.
